Assay outcomes (PubChem)
PRMT1 FP inh: PRMT1 methyltransferase inhibitors, primary screen, biochemical, fluorescence polarization; 370,000 compounds, 1.3% hits; Protein arginine N-methyltransferase 1 (Homo sapiens), Q99873; recombinant PRMT1, activity-based probe fluorescence polarization; inhibition, % at 2.79 µM;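 active = inhibition above about 21% made by adding two undisclosed values, limit read from the data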
Target sequence (Q99873 whole entry, looked up): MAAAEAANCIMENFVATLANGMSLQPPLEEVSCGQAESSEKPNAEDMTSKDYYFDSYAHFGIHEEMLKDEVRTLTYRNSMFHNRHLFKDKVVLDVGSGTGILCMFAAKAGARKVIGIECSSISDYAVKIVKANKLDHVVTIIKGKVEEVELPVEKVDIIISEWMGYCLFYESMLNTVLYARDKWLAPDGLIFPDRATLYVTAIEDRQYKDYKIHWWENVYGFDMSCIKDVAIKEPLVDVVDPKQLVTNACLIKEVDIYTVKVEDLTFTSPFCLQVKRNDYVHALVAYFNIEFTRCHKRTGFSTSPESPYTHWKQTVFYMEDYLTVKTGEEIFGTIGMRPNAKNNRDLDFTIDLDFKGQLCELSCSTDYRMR
mABHD4 FP: ABHD4 inhibitors, primary screen, biochemical, fluorescence polarization, mouse. (Lyso)-N-acylphosphatidylethanolamine lipase (Mus musculus), Q8VD66. purified mABHD4, FP-Rh probe fluorescence polarization. inhibition, % at 8.92 µM. 370,000 compounds, 0.54% hits. AID 720543, 2013;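 active = inhibition exceeding the mean over every tested compound plus 3 SD, cut at about 30% in these data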;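 also: 0% = plate median of compound wells and 100% = S159A mutant with DMSO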
Target sequence (Q8VD66 whole entry, looked up): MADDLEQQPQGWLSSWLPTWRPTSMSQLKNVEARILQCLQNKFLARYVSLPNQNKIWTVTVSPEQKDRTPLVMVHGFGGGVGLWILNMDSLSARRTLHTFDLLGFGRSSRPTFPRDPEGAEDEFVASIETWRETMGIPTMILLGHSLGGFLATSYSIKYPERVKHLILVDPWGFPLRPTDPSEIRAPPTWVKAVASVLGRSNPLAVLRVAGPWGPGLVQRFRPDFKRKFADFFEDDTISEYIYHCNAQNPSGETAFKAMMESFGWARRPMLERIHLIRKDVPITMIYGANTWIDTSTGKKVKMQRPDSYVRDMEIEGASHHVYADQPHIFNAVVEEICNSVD
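Assay system: mouse ABHD4 enzyme, wild type / Also added: fluorescent activity-based probe FP-Rh / Doses: single nominal dose of 8.92 µM, 0.89% DMSO final / Timing: 45 min compound pre-incubation plus 60 min probe step, 25 °C / Signal: FP readout, ex 525 nm / em 598 nm / Control set: S159A mutant/DMSO as 100%, compound-well median as 0%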
HTRA1 inhibitor: HTRA1 serine protease inhibitors, primary screen, biochemical, fluorescence polarization, HTS. 340,000 compounds, 0.5% hits. inhibition, % at 5.96 µM. recombinant HTRA1, FP-rhodamine activity-based probe. Q92743; in the data active = inhibition above about 36%;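 also: 0% = enzyme with DMSO and 100% = wells lacking enzyme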
rCAG RNA binder: binders of r(CAG) RNA repeats, primary screen, biochemical, fluorescence | 370,000 compounds, 1.3% hits | inhibition, % at 3 µM | r(CAG) RNA repeat, TO-PRO-1 dye displacement fluorescence | AID 651821, 2012;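 active = inhibition above the plate cutoff, the mean of all test compounds on that plate plus 3 SD, cut at about 35% in these data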;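 also: 0% = DMSO alone and 100% = 100 µM mitoxantrone as full dye displacement; higher means more dye released from RNA so lower well fluorescence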
SIAE primary: human SIAE inhibitors, primary screen, biochemical, fluorescence polarization, FP-Rh probe, 1536-well HTS. Sialate O-acetylesterase (Homo sapiens), Q9HAT2. inhibition, % at 9.66 µM. 370,000 compounds, 0.69% hits. SIAE FP-Rh probe binding;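 active = inhibition above a cutoff: mean of compounds within the control limits plus 3 SD of those, cut at about 17% in these data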;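 also: 0% = plate median of compound wells and 100% = probe without SIAE protein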
rCAG bind conf: small molecules binding CAG repeat RNA – biochemical, fluorescence, confirmation; shares compounds with rCAG RNA binder; r(CAG) RNA repeat, TO-PRO-1 dye displacement fluorescence; inhibition, % at 3 µM; 4,300 compounds, 70% hits; AID 652065, 2013;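 active = inhibition above a per-plate cutoff, the mean inhibition of sample wells plus 3 SD, cut at about 35% in these data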;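 also: loss of TO-PRO-1 fluorescence as compound displaces dye from 1x1 AA loop RNA; 0% = DMSO only wells and 100% = 100 µM mitoxantrone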
DNA CAG counter: displacement of TO-PRO-1 from CAG DNA duplex, counter-screen for rCAG RNA repeat binder project, biochemical, fluorescence, TO-PRO-1 dye, d(CAG) DNA oligo. inhibition, % at 3 µM. 4,300 compounds, 94% hits. shares compounds with rCAG RNA binder. AID 652068, 2013. d(CAG) DNA oligo TO-PRO-1 dye displacement;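 active = inhibition above its plate's cutoff, the mean test-well inhibition plus 3 SD, cut at about 4.8% in these data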;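 also: 0% = DNA dye mix with DMSO and 100% = 100 µM mitoxantrone; hits displace the dye from DNA and so lower well fluorescence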
DNA CAG DR: inhibitors of DNA CAG/GTC TO-PRO-1 complex, dose response, counter-screen for rCAG RNA repeat binder project, biochemical, fluorescence, TO-PRO-1 dye; AID 686960, 2013; 250 compounds, 20% hits; DNA CAG/GTC duplex TO-PRO-1 dye displacement fluorescence; shares compounds with rCAG RNA binder; IC50, µM; in the data active = IC50 below about 10 µM
An asterisk follows results filed as active; i = inactive; nt = no result given. This is a sample that favours compounds with a hit; in the whole collection about 3.3% have one here.

SMILES | PRMT1 FP inh | mABHD4 FP | HTRA1 inhibitor | rCAG RNA binder | SIAE primary | rCAG bind conf | DNA CAG counter | others
O=C(O)CSc1nnc(COc2cccc3ccccc23)n1Cc1ccccc1 | -0.7 | -2.8 | -10.0 | 38.5* | -2.7 | 42.6* | 10.6*
COC1C=COC2(C)Oc3c(C)c(O)c4c(O)c(c(CN5CCN(C)CC5)c(O)c4c3C2=O)NC(=O)C(C)=CC=CC(C)C(O)C(C)C(O)C(C)C(OC(C)=O)C1C (stereo unspecified) | 7.5 | 26.6 | 34.8 | 37.3* | 3.5 | 33.9 | 7.5*
COc1cc(/C=C/C(=O)O)cc(S(=O)(=O)Nc2ccc3nc(SC)sc3c2)c1OC | 6.7 | 17.7 | -6.0 | 50.0* | -14.8 | 31.6 | 9.6*
NC(c1csc(NC(=O)Nc2ccc(OC(F)(F)F)cc2)n1)C1CCCCC1 (stereo unspecified) | -0.2 | 3.5 | nt | 40.0* | -6.1 | 25.4 | 4.0
O=C(NNS(=O)(=O)c1cccc(Cl)c1)c1cc(-c2ccc(F)cc2)nc2ccccc12 | 2.4 | -16.7 | -26.6 | 43.8* | -20.4 | 44.0* | 15.0*
NC(=NC(=O)/C=C/c1ccccc1Br)N(CC#Cc1ccccc1)CC#Cc1ccccc1 | 0.0 | -14.9 | nt | nt | -4.7 | nt | nt
O=C(N[C@H](c1cccc(Br)c1)[C@@H]1CCCC=C1c1ccccc1)C(F)(F)F | 2.7 | -3.8 | nt | 0.8 | -6.5 | nt | nt
CCCCCCCCN1[C@@H](CC(=O)O)c2cc(C(F)(F)F)ccc2S1(=O)=O | 4.0 | -10.9 | -13.7 | 40.0* | 1.9 | 26.2 | 3.7
O=C(CCCN1C(=O)/C(=C\c2cccs2)SC1=S)Nc1ccc(O)cc1C(=O)O | 2.2 | 3.2 | 1.2 | 60.0* | -3.1 | 59.6* | 22.7*
Cc1ccc(-n2c(=S)sc3c(=O)n(-c4ccccc4F)c(SCC(=O)O)nc32)cc1C | -1.7 | -2.0 | -11.2 | 47.2* | -4.1 | 46.4* | 13.4*
C=CCOc1c(OC)cc(/C=N/Nc2cccc(C(=O)O)c2)c(Br)c1Br | 7.2 | 26.3 | -15.5 | 51.1* | 8.3 | 70.0* | 31.4* | DNA CAG DR=8.34*
O=c1[nH]c(Nc2ccccc2)cc2cc(Br)ccc12 | 12.4 | 21.7 | 4.6 | 37.5* | 7.2 | 13.8 | 15.2*
FC(F)(F)c1cccc(NC(=S)NNC(=S)NCc2ccccc2)c1 | -1.4 | 10.6 | 19.1 | 78.5* | 6.8 | 63.3* | 32.8*
COc1ccc(C(=O)Nc2ccccc2C(=O)Nc2ccccc2C(=O)O)cc1 | 0.8 | -26.8 | -95.6 | 78.1* | -51.3 | 77.1* | 39.5*
CCCCCCCCCCCC(=O)NC(Cc1ccc(OC)c([N+](=O)[O-])c1)C(=O)O (stereo unspecified) | 3.7 | -6.4 | -15.8 | 44.2* | -2.5 | 42.8* | 9.2*
CCOc1cc(/C=N/N=C2/NC(=O)C(CC(=O)O)S2)ccc1OCc1ccccc1Cl (stereo unspecified) | 5.0 | -11.1 | -4.6 | 63.7* | -7.0 | 46.0* | 13.1*
Cc1ccccc1S(=O)(=O)N1[C@@H](c2ccc(Br)cc2)C(C(=O)O)=CC[C@H]1c1ccc(Cl)cc1 | -3.9 | -12.3 | -80.3 | 87.9* | -14.6 | 83.8* | 56.6*
COc1ccc(N=C2SC(C(=O)Nc3ccc(C(=O)O)cc3)CC(=O)N2Cc2cccs2)cc1 (stereo unspecified) | -0.1 | -50.5 | -18.1 | 61.4* | -7.2 | 60.1* | 20.3*
COC(=O)c1cc2c(c3c4cc(OC)ccc4n(S(=O)(=O)c4ccc(OC)cc4)c13)C(=O)N(C1CCCCC1)C2 | -0.9 | 25.4 | nt | 10.4 | -2.3 | nt | nt
COc1ccccc1C=C1SC(=S)NC1=O | 7.6 | -1.7 | 1.8 | 6.6 | -14.4 | nt | nt
COc1ccc(C2Nc3ccccc3C(=O)N2Cc2ccccc2)cc1COc1ccc(NC(C)=O)cc1 (stereo unspecified) | -0.9 | -21.6 | nt | nt | 0.8 | nt | nt
CC(NC(=O)CSc1nc2c(c(C(F)(F)F)n1)CCc1ccccc1-2)c1ccccc1 (stereo unspecified) | -4.5 | -1.1 | 0.6 | -4.2 | 0.0 | nt | nt
CCOc1cc(/C=C2\SC(=Nc3ccc(CC)cc3)NC2=O)ccc1OCC(=O)O | 3.0 | -24.6 | -23.2 | 71.2* | -21.8 | 47.2* | 14.0*
O=C(NCc1ccccc1)[C@@H]1CCCN1C(=O)[C@H]1CCCN1C(=O)c1ccc(Cl)cc1 | 3.8 | 0.4 | nt | -0.4 | 4.2 | nt | nt
Cc1cc(N2CCN(C(=O)OC(C)(C)C)C[C@@H]2C)ccc1N1CCS(=O)(=O)CC1 | -0.2 | 3.3 | nt | 1.3 | 4.0 | nt | nt
SMILES | PRMT1 FP inh | mABHD4 FP | HTRA1 inhibitor | rCAG RNA binder | SIAE primary | rCAG bind conf | DNA CAG counter | others
CCOC(=O)NC(=O)/C(C#N)=N\Nc1cccc(Cl)c1 | -2.6 | 3.9 | -5.1 | 22.4 | 1.6 | nt | nt
CCn1c(C)nc2cc(C(=O)NNC(=S)Nc3ccc(Cl)cc3Cl)ccc21 | -0.5 | 8.1 | 0.2 | 57.8* | -2.3 | 48.9* | 16.3*
Cc1cc(O)c(C=Nc2ccc(N3CCOCC3)cc2)c(C)c1Cl | 6.3 | 10.8 | 7.7 | 0.1 | 3.5 | nt | nt
Cc1ccc(-n2c(SCC(=O)NNC(=S)Nc3ccccc3)nc3ccccc3c2=O)cc1 | 9.1 | -15.8 | -13.2 | 55.4* | -1.8 | 42.2* | 18.2*
COc1ccc2[nH]c(C(=O)O)c(NS(=O)(=O)c3ccc(C)c(C)c3)c2c1 | 0.7 | 8.9 | 6.5 | 43.5* | 11.2 | 24.5 | 5.9*
O=c1cc(C(F)(F)F)nc(SCc2cccc3ccccc23)[nH]1 | -1.0 | -33.8 | -54.5 | 68.7* | 13.0 | 40.2* | 10.3*
COc1ccc(C(=O)Oc2c(CN3CCOCC3)cc(Cl)c3cccnc23)cc1OC | 11.0 | 5.7 | nt | 1.9 | 10.2 | nt | nt
COc1ccc(-c2cc(NC=O)c3ncc(-c4ccc(OC)c(OC)c4)n3c2)cc1 | 3.7 | -5.2 | nt | 12.6 | -6.7 | nt | nt
CCOc1ccc(C(=O)N2CCN(c3cccc(Cl)c3)CC2)cc1 | -4.8 | 1.4 | -10.0 | -8.2 | 1.9 | nt | nt
COc1ccc(NC(=O)N2CCN(C(=O)c3ccco3)CC2)c(OC)c1 | -3.3 | 4.1 | 2.0 | -3.7 | -7.0 | nt | nt
